The record followed here is ChEMBL document CHEMBL2424585, “Biological evaluation of hyperforin and its hydrogenated analogue on bacterial growth and biofilm production” (2013).

What all share (assay type): functional
The subject of experiment [1] is Enterococcus faecalis. As to the kind of experiment: Antibacterial activity against Enterococcus faecalis ATCC 29212 after 18 hrs by XTT assay. The method, boiled down:
(§1)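 Mature biofilms grown in TSB + 2% glucose from ~10^5 cfu/mL: 4 h shaken adhesion at 37 °C, medium replaced, then 24 h at 37 °C. Rinsed with PBS, then serial dilutions (150–18.7 or 25–6.25 μg/mL; PEG-200 vehicle for one agent) added for 18 h at 37 °C with shaking. Viability read by XTT–menadione, 2 h dark, 492 nm. MBIC = lowest concentration with no detectable biofilm growth. Triplicate.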

Experiment [2] concerns Staphylococcus aureus. Description: Antibacterial activity against Staphylococcus aureus EMRSA-15 after 18 hrs by MTT assay. Particulars: EMRSA-15, 18 h. The method, boiled down: (§2)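 Broth microdilution MIC per CLSI M7-A6. Serial 2-fold dilutions in cation-adjusted Mueller-Hinton broth (20 mg/L Ca2+, 10 mg/L Mg2+), ranging 16 to 0.25 μg/mL (DMSO stock) or 256 to 0.25 μg/mL (ethanol stock). Inoculum 5 × 10^5 cfu in saline. Incubated 37 °C, 18 h. Growth detected by MTT colour change. MIC = lowest concentration with no visible growth.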

Experiment [3] relates to Staphylococcus aureus. As to the kind of experiment: Antibacterial activity against Staphylococcus aureus XU212 after 18 hrs by MTT assay. Particulars: XU212, 18 h. The method, boiled down:
as §2

For experiment [4], the system named is Staphylococcus aureus. As to the kind of experiment: Antibacterial activity against Staphylococcus aureus ATCC 29213 after 18 hrs by XTT assay. Summed up:
as §1

The subject of experiment [5] is Staphylococcus aureus. Description: Antibacterial activity against Staphylococcus aureus ATCC 29213 assessed as reduction of microorganisms in biofilm at 25 ug/ml after 18 hrs by XTT assay relative to untreated control. The arrangement: scale not given: the % may be the effect or the level left. Summed up:
(§3)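 Mature 24 h biofilms grown in TSB + 2% glucose were PBS-rinsed and exposed to the stated concentration for 18 h at 37 °C with shaking. Metabolic activity was then measured by XTT (1 mg/mL in PBS) with menadione, 2 h at 37 °C in the dark, absorbance 492 nm. Activity is expressed as OD relative to untreated TSB biofilms. Triplicate.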

Experiment [6] concerns Staphylococcus aureus. Description: Antibacterial activity against Staphylococcus aureus ATCC 43300 assessed as reduction of microorganisms in biofilm at 25 ug/ml after 18 hrs by XTT assay relative to untreated control. The arrangement: scale not given: the % may be the effect or the level left. The method, boiled down: as §3
For experiment [7], the system named is Staphylococcus aureus. As to the kind of experiment: Antibacterial activity against methicillin-resistant Staphylococcus aureus Ig5 clinical isolate after 18 hrs by MTT assay. Particulars: Ig5, 18 h. The method, boiled down:
as §2

Experiment [8] deals with Staphylococcus aureus. As to the kind of experiment: Antibacterial activity against methicillin-resistant Staphylococcus aureus Ig5 clinical isolate after 18 hrs by XTT assay. Summed up:
as §1

The test system of experiment [9] is Staphylococcus aureus. As to the kind of experiment: Antibacterial activity against Staphylococcus aureus ATCC 25923 after 18 hrs by MTT assay. Particulars: ATCC 25923, 18 h. The method, boiled down: as §2
In experiment [10] the test system is Staphylococcus aureus. Description: Antibacterial activity against Staphylococcus aureus ATCC 29213 after 18 hrs by MTT assay. The conditions noted are these: ATCC 29213, 18 h. Summed up: as §2
For experiment [11], the system named is Staphylococcus aureus. Description: Antibacterial activity against Staphylococcus aureus SA1199B after 18 hrs by MTT assay. The method, boiled down:
as §2

Experiment [12] has as its system Staphylococcus aureus. As to the kind of experiment: Antibacterial activity against methicillin-resistant Staphylococcus aureus ATCC 43300 after 18 hrs by MTT assay. The conditions noted are these: ATCC 43300, 18 h. The method, boiled down:
as §2

Experiment [13] deals with Staphylococcus aureus. Description: Antibacterial activity against methicillin-resistant Staphylococcus aureus ATCC 43300 after 18 hrs by XTT assay. Summed up: as §1
The test system of another experiment is Escherichia coli. Description: Antibacterial activity against Escherichia coli ATCC 25922 after 18 hrs by MTT assay. The method, boiled down: as §2
Experiment [14] deals with Staphylococcus aureus. Description: Antibacterial activity against methicillin-resistant Staphylococcus aureus Ig5 clinical isolate assessed as reduction of microorganisms in biofilm at 25 ug/ml after 18 hrs by XTT assay relative to untreated control. The arrangement: scale not given: the % may be the effect or the level left. The method, boiled down:
as §3

The test system of experiment [15] is Enterococcus faecalis. As to the kind of experiment: Antibacterial activity against Enterococcus faecalis ATCC 29212 after 18 hrs by MTT assay. The conditions noted are these: ATCC 29212, 18 h. Summed up: as §2
In experiment [16] the test system is Enterococcus faecalis. Description: Antibacterial activity against Enterococcus faecalis ATCC 29212 assessed as reduction of microorganisms in biofilm at 25 ug/ml after 18 hrs by XTT assay relative to untreated control. Set-up: scale not given: the % may be the effect or the level left. The method, boiled down: as §3
For experiment [17], the system named is Staphylococcus aureus. Description: Antibacterial activity against Staphylococcus aureus RN4220 after 18 hrs by MTT assay. The conditions noted are these: RN4220, 18 h. Summed up: as §2
For experiment [18], the system named is Staphylococcus aureus. As to the kind of experiment: Antibacterial activity against methicillin-resistant Staphylococcus aureus Ig5 clinical isolate assessed as reduction of microorganisms in biofilm at 150 ug/ml after 18 hrs by XTT assay relative to untreated control. The arrangement: scale not given: the % may be the effect or the level left. The method, boiled down:
as §3

For experiment [19], the system named is Staphylococcus aureus. Description: Antibacterial activity against Staphylococcus aureus ATCC 43300 assessed as reduction of microorganisms in biofilm at 37.5 ug/ml after 18 hrs by XTT assay relative to untreated control. The arrangement: scale not given: the % may be the effect or the level left. Summed up:
as §3

Experiment [20] deals with Staphylococcus aureus. As to the kind of experiment: Antibacterial activity against Staphylococcus aureus ATCC 29213 assessed as reduction of microorganisms in biofilm at 150 ug/ml after 18 hrs by XTT assay relative to untreated control. Set-up: scale not given: the % may be the effect or the level left. The method, boiled down: as §3
Experiment [21] has as its system Staphylococcus aureus. As to the kind of experiment: Antibacterial activity against Staphylococcus aureus Ig5 assessed as reduction of microorganisms in biofilm at 37.5 ug/mL after 18 hrs by XTT assay relative to untreated control. Set-up: scale not given: the % may be the effect or the level left. Summed up: as §3
Experiment [22] has as its system Enterococcus faecalis. As to the kind of experiment: Antibacterial activity against Enterococcus faecalis ATCC 29212 assessed as reduction of microorganisms in biofilm at 37.5 ug/ml after 18 hrs by XTT assay relative to untreated control. The arrangement: scale not given: the % may be the effect or the level left. Summed up: as §3

Molecules are shown by their SMILES. In brackets after ≈: the same amount, converted by molar mass. Activity calls are given as the source filed them. The calls are words filed in the database; no cut-off is given here.

Take `C1CCC(NC2CCCCC2)CC1.CC(C)=CCC[C@]1(C)[C@@H](CC=C(C)C)C[C@]2(CC=C(C)C)C(=O)C(CC=C(C)C)=C(O)[C@@]1(C(=O)C(C)C)C2=O`: the MBIC with Enterococcus faecalis [1], in the experiment on Staphylococcus aureus [4], in the experiment with Staphylococcus aureus [8] and with Staphylococcus aureus [13] was 25 µg/mL in each case. The MIC came out at 2 µg/mL in the experiment on Staphylococcus aureus [2]; 0.5 µg/mL in the experiment with Staphylococcus aureus [3]; 1 µg/mL against Staphylococcus aureus [7]; 1 µg/mL with Staphylococcus aureus [9]; 1 µg/mL in the experiment with Staphylococcus aureus [10]; 2 µg/mL against Staphylococcus aureus [11]. Further, the MIC with Staphylococcus aureus [12] and in the experiment on Enterococcus faecalis [15] was 1 µg/mL each time. The Activity turned out to be 45% in the experiment on Staphylococcus aureus [5], 21% in the experiment on Staphylococcus aureus [6], 33% with Staphylococcus aureus [14] and 34% in the experiment on Enterococcus faecalis [16]. For the same molecule, the MIC entry with Escherichia coli was “inactive”.
Turning to `CCn1cc(C(=O)O)c(=O)c2cc(F)c(N3CCNCC3)cc21` [NORFLOXACIN], the MIC was found to be 0.5 µg/mL (≈ 1.57 µM) in the experiment on Staphylococcus aureus [2]; 4 µg/mL (≈ 12.5 µM) in the experiment on Staphylococcus aureus [3]; 2 µg/mL (≈ 6.26 µM) against Staphylococcus aureus [7]; 1 µg/mL (≈ 3.13 µM) against Staphylococcus aureus [17]; 2 µg/mL (≈ 6.26 µM) against Staphylococcus aureus [9]; 2 µg/mL (≈ 6.26 µM) in the experiment on Staphylococcus aureus [10]. Further, the MIC in the experiment on Staphylococcus aureus [11] was 32 µg/mL (≈ 100 µM); in the experiment with Staphylococcus aureus [12], 4 µg/mL (≈ 12.5 µM); with Escherichia coli (ATCC 25922, 18 h), 0.12 µg/mL (≈ 0.376 µM); in the experiment with Enterococcus faecalis [15], 4 µg/mL (≈ 12.5 µM).
As for `C1CCC(NC2CCCCC2)CC1.CC(C)CCC[C@]1(C)[C@@H](CCC(C)C)C[C@@]2(CCC(C)C)C(=O)[C@]1(C(=O)C(C)C)C(=O)C(CCC(C)C)=C2O` [OCTAHYDROHYPERFORIN DICYCLOHEXYLAMMONIUM SALT], the Activity in the experiment with Staphylococcus aureus [18] worked out at 45%; with Staphylococcus aureus [19], 47%; in the experiment with Staphylococcus aureus [20], 52%; in the experiment with Staphylococcus aureus [21] it was 52%; in the experiment with Enterococcus faecalis [22], 45%. For the same molecule, the MBIC in the experiment on Enterococcus faecalis [1] came to 37.5 µg/mL; in the experiment with Staphylococcus aureus [4], 150 µg/mL; in the experiment with Staphylococcus aureus [8], 37.5 µg/mL; with Staphylococcus aureus [13] it was 37.5 µg/mL. The MIC against Staphylococcus aureus [3] turned out to be 1 µg/mL; with Staphylococcus aureus [7], 4 µg/mL; in the experiment with Staphylococcus aureus [17], 1 µg/mL; in the experiment with Staphylococcus aureus [9], 4 µg/mL; against Staphylococcus aureus [10], 4 µg/mL; in the experiment with Staphylococcus aureus [11], 4 µg/mL. Further, the MIC against Staphylococcus aureus [12] and in the experiment on Enterococcus faecalis [15] was 4 µg/mL in each case. In the experiment with Escherichia coli, the MIC result was “inactive”.
